From ChEMBL document CHEMBL4673249, “Anticancer Effects of Honokiol via Mitochondrial Dysfunction Are Strongly Enhanced by the Mitochondria-Targeting Carrier Berberine” (J Med Chem, 2020)
Active and inactive are the calls of the source. The rule behind the calls is not given here.

Key:
[1] = test system: A549; test: Antiproliferative activity against human A549 cells assessed as reduction in cell viability after 48 hrs by MTT assay; assay type: functional, cell-based; settings: A549, 48 h
Procedure, shortened: (§1)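 Cell lines grown at 37 °C in 5% CO2: A2780, A549, HL7702 and PC3 in RPMI 1640; HT29 in McCoy's 5A; HepG2 and PANC-1 in DMEM; all media with 10% FBS and penicillin/streptomycin. Cells seeded and left overnight, then exposed to compound for 48 h. MTT (5 mg/mL solution) added for 4 h at 37 °C, formazan dissolved in DMSO, absorbance read at 570 nm. IC50 taken from viability; run in triplicate.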

[2] = test system: A2780; test: Antiproliferative activity against human A2780 cells assessed as reduction in cell viability after 48 hrs by MTT assay; assay type: functional, cell-based; settings: A2780, 48 h; procedure, shortened: as §1
[3] = test system: HepG2; test: Antiproliferative activity against human HepG2 cells assessed as reduction in cell viability after 48 hrs by MTT assay; assay type: functional, cell-based; settings: HepG2, 48 h; procedure, shortened: as §1
[4] = test system: HT-29; test: Antiproliferative activity against human HT29 cells assessed as reduction in cell viability after 48 hrs by MTT assay; assay type: functional, cell-based; settings: HT-29, 48 h; procedure, shortened: as §1
[5] = test system: PANC-1; test: Antiproliferative activity against human PANC1 cells assessed as reduction in cell viability after 48 hrs by MTT assay; assay type: functional, cell-based; settings: PANC-1, 48 h; procedure, shortened: as §1
[6] = test system: PC-3; test: Antiproliferative activity against human PC-3 cells assessed as reduction in cell viability after 48 hrs by MTT assay; assay type: functional, cell-based; settings: PC-3, 48 h; procedure, shortened: as §1
[7] = test system: L02; test: Antiproliferative activity against human L02 cells assessed as reduction in cell viability after 48 hrs by MTT assay; assay type: cell-based; settings: L02, 48 h; procedure, shortened: as §1
[8] = test system: HepG2; test: Induction of morphological changes in human HepG2 cells assessed as accumulation of cytoplasmic vacuoles at 4 uM after 24 hrs by optical microscopic method; assay type: functional, cell-based
Procedure, shortened: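 Cells grown at 37 °C, 5% CO2 in media with 10% FBS and penicillin/streptomycin, then treated with compound. Cytoplasmic vacuoles judged by optical microscopy. Time course at 4 μM, or 10 h exposure across increasing concentrations.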

[9] = test system: HepG2; test: Synergistic antiproliferative activity against human HepG2 cells assessed as combination index at 20 to 80 uM after 48 hrs in presence of 10 to 40 uM HN by MTT assay; assay type: functional; settings: dose 20-80 µM
[10] = test system: HepG2; test: Induction of morphological changes in human HepG2 cells assessed as accumulation of cytoplasmic vacuoles at 40 uM after 24 hrs by optical microscopic method; assay type: functional, cell-based
[11] = test system: HepG2; test: Synergistic antiproliferative activity against human HepG2 cells assessed as combination index after 48 hrs in presence HN by MTT assay; assay type: functional
[12] = test system: HepG2; test: Synergistic antiproliferative activity against human HepG2 cells assessed as combination index after 48 hrs in presence BBR by MTT assay; assay type: functional
[13] = Drug uptake in human HepG2 cells mitochondria at 5 uM after 12 hrs by HPLC analysis; assay type: ADME; settings: hepg2, 12 h
Procedure, shortened: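 HepG2 cells given 5 μM for 12 h, then homogenized in mitochondrial extraction reagent. Spun at 600 g, 4 °C, 10 min; supernatant spun again at 11000 g, 4 °C, 10 min, and the pellet taken as mitochondria. Drug content by HPLC on a C18 column with methanol–0.1% acetic acid (80:20), detection at 265 nm. Run thrice.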

[14] = test system: HepG2; test: Induction of morphological changes in human HepG2 cells assessed as accumulation of cytoplasmic vacuoles >30 uM after 24 hrs by optical microscopic method; assay type: functional, cell-based; settings: dose microM >30, time 24.0 hrs

IC50 [1]	IC50 [2]	IC50 [3]	IC50 [4]	IC50 [5]	IC50 [6]	Drug uptake [13]	SMILES	IC50 [7]	Activity [8]	CI [9]	Activity [10]	CI [11]	CI [12]	Activity [14]
1.71 µM	1360 nM	1040 nM	1.56 µM	2.96 µM	1120 nM	–	C=CCc1ccc(OCCCCCc2c3[n+](cc4c(OC)c(OC)ccc24)CCc2cc4c(cc2-3)OCO4)c(-c2ccc(OC)c(CC=C)c2)c1	2.97 µM	Active	–	–	–	–	–
2.09 µM	1970 nM	1270 nM	2.54 µM	2.48 µM	2000 nM	–	C=CCc1ccc(OCCCCCCCCc2c3[n+](cc4c(OC)c(OC)ccc24)CCc2cc4c(cc2-3)OCO4)c(-c2ccc(O)c(CC=C)c2)c1	5.77 µM	Active	–	–	–	–	–
3.25 µM	1560 nM	2190 nM	> 5 µM	6.02 µM	1170 nM	–	C=CCc1ccc(O)c(-c2ccc(OCCCc3c4[n+](cc5c(OC)c(OC)ccc35)CCc3cc5c(cc3-4)OCO5)c(CC=C)c2)c1	3.56 µM	Active	–	–	–	–	–
> 5 µM	3030 nM	3710 nM	> 5 µM	> 5 µM	2260 nM	–	C=CCc1ccc(OCCCc2c3[n+](cc4c(OC)c(OC)ccc24)CCc2cc4c(cc2-3)OCO4)c(-c2ccc(O)c(CC=C)c2)c1	5.21 µM	Active	–	–	–	–	–
2.9 µM	1590 nM	2320 nM	> 5 µM	3.24 µM	1590 nM	–	C=CCc1ccc(OCCCCCc2c3[n+](cc4c(OC)c(OC)ccc24)CCc2cc4c(cc2-3)OCO4)c(-c2ccc(O)c(CC=C)c2)c1	3.04 µM	Active	–	–	–	–	–
1.84 µM	1520 nM	770 nM	2.89 µM	2.09 µM	1740 nM	–	C=CCc1ccc(O)c(-c2ccc(OCCCCCCCCc3c4[n+](cc5c(OC)c(OC)ccc35)CCc3cc5c(cc3-4)OCO5)c(CC=C)c2)c1	4.82 µM	Active	–	–	–	–	–

The remaining lines, values behind:

SMILES	IC50 [1]	IC50 [2]	IC50 [3]	IC50 [4]	IC50 [5]	IC50 [6]	Drug uptake [13]	IC50 [7]	Activity [8]	CI [9]	Activity [10]	CI [11]	CI [12]	Activity [14]
COc1ccc2cc3[n+](cc2c1OC)CCc1cc2c(cc1-3)OCO2.[Cl-] [BERBERINE CHLORIDE]	> 50 µM	> 50000 nM	> 50000 nM	> 50 µM	> 50 µM	31700 nM	–	> 50 µM	–	>1	inactive	–	–	–
CCCCCc1c2[n+](cc3c(OC)c(OC)ccc13)CCc1cc3c(cc1-2)OCO3.[I-]	–	–	29300 nM	–	–	–	–	–	–	–	Active	0.79	–	–
C=CCc1ccc(OC)c(-c2ccc(O)c(CC=C)c2)c1	> 30 µM	24700 nM	29600 nM	35.4 µM	16.4 µM	24800 nM	–	35.3 µM	–	–	–	–	–	–
C=CCc1ccc(OCCC)c(-c2ccc(OCCCCCc3c4[n+](cc5c(OC)c(OC)ccc35)CCc3cc5c(cc3-4)OCO5)c(CC=C)c2)c1	1.25 µM	1410 nM	950 nM	1.95 µM	1.69 µM	1220 nM	–	3.05 µM	Active	–	–	–	–	–
C=CCc1ccc(O)c(-c2ccc(OCCC)c(CC=C)c2)c1	21 µM	14700 nM	19100 nM	26.5 µM	17.8 µM	21100 nM	–	27.8 µM	–	–	–	–	–	–
C=CCc1ccc(OCCCCCc2c3[n+](cc4c(OC)c(OC)ccc24)CCc2cc4c(cc2-3)OCO4)c(-c2ccc(OCCC)c(CC=C)c2)c1	1.66 µM	1680 nM	920 nM	2.39 µM	2.56 µM	1430 nM	–	3.62 µM	Active	–	–	–	–	–
C=CCc1ccc(O)c(-c2ccc(OCCCCC)c(CC=C)c2)c1	–	–	19200 nM	–	–	–	–	–	–	–	–	–	0.79	–
C=CCc1ccc(OCCC)c(-c2ccc(O)c(CC=C)c2)c1	14.7 µM	14700 nM	15500 nM	26.4 µM	15.9 µM	17000 nM	–	22.4 µM	–	–	–	–	–	–
C=CCc1ccc(O)c(-c2ccc(OC)c(CC=C)c2)c1 [METHYLHONOKIOL]	22 µM	14700 nM	17500 nM	21.1 µM	16.7 µM	17900 nM	–	23.9 µM	–	–	–	–	–	–
C=CCc1ccc(OC)c(-c2ccc(OCCCCCc3c4[n+](cc5c(OC)c(OC)ccc35)CCc3cc5c(cc3-4)OCO5)c(CC=C)c2)c1	1.33 µM	1170 nM	1050 nM	1.64 µM	1.73 µM	990 nM	–	3.43 µM	Active	–	–	–	–	–
C=CCc1ccc(O)c(-c2ccc(O)c(CC=C)c2)c1 [HONOKIOL]	38 µM	31600 nM	23800 nM	31.6 µM	31.2 µM	29000 nM	17.8 µM	25.5 µM	–	–	–	–	–	Active
COc1cccc2c1C(=O)c1c(O)c3c(c(O)c1C2=O)C[C@@](O)(C(=O)CO)C[C@@H]3O[C@H]1C[C@H](N)[C@H](O)[C@H](C)O1 [DOXORUBICIN]	3.08 µM	710 nM	670 nM	5.92 µM	1.73 µM	930 nM	–	2.24 µM	–	–	–	–	–	–
